# Measurements taken from ChEMBL document CHEMBL1127500, “Structure-activity studies of benzimidazole-based DNA-cleaving agents. Comparison of benzimidazole, pyrrolobenzimidazole, and tetrahydropyridobenzimidazole analogues” (1994).
# How the values were obtained:
# Format in all cases: functional
# SF-268 = experiment: Antitumor activity against SF-268 cell line; conditions: Homo sapiens
# Outline: (§1)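 Drugs were screened against a panel of up to 60 human cancer cell lines. The end-point was LC50, the drug concentration lethal to 50% of the cancer cells. Values were expressed as log LC50 and plotted as mean graphs centred on the log of the panel-mean LC50. Bars to the right mark lines with lower log LC50 than the mean.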
# DMS-114 = experiment: Antitumor activity against DMS 114 cell line; conditions: Homo sapiens; outline: as §1
# TK-10 = experiment: Antitumor activity against Renal cancer TK-10 cell line; conditions: Homo sapiens; outline: as §1
# [1] = Mean log10 LC50 was determined
# Outline: (§2)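 Screened against a panel of up to 60 human cancer cell lines. Read-out is LC50, the drug concentration lethal to 50% of the cells, expressed as log LC50. The mean log LC50 across the screened lines is the centre line of the mean graph. Each line's deviation from that mean is shown as a bar.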
# NCI-H522 = experiment: Antitumor activity against NCI-H522 cell line; conditions: Homo sapiens; outline: as §1
# Malme-3M = experiment: Antitumor activity against MALME-3M cell line; conditions: Homo sapiens; outline: as §1
# OVCAR-4 = experiment: Antitumor activity against OVCAR-4 cell line; conditions: Homo sapiens; outline: as §1
# OVCAR-8 = experiment: Antitumor activity against OVCAR-8 cell line; conditions: Homo sapiens, read-out: Log LC50 (the source's name) (converted); outline: as §1
# IGROV-1 = experiment: Antitumor activity against IGROVI cell line; conditions: Homo sapiens; outline: as §1
# KM-20L2 = experiment: Antitumor activity against KM 20L2 cell line; conditions: Homo sapiens; outline: as §1
# U-251 = experiment: Antitumor activity against U251 cell line; conditions: Homo sapiens; outline: as §2
# 786-0 = experiment: Antitumor activity against Renal cancer 786-O cell line; conditions: Homo sapiens; outline: as §1
# UO-31 = experiment: Antitumor activity against Renal cancer UO-31 cell line; conditions: Homo sapiens; outline: as §1
# OVCAR-3 = experiment: Antitumor activity against OVCAR-3 cell line; conditions: Homo sapiens; outline: as §1
# HCT-116 = experiment: Antitumor activity against HCT116 cell line; conditions: Homo sapiens, read-out: Log LC50 (the source's name) (converted); outline: as §1
# SNB-19 = experiment: Antitumor activity against SNB-19 cell line; conditions: Homo sapiens; outline: as §2
# HT-29 = experiment: Antitumor activity against HT 29 cell line; conditions: Homo sapiens, read-out: Log LC50 (the source's name) (converted); outline: as §1
# OVCAR-5 = experiment: Antitumor activity against OVCAR-5 cell line; conditions: Homo sapiens; outline: as §1
# SR = experiment: Antitumor activity against SR leukemia cell line; conditions: Homo sapiens, read-out: Log LC50 (the source's name) (converted); outline: as §2
# NCI-H322M = experiment: Antitumor activity against NCI-H322M cell line; conditions: Homo sapiens, read-out: Log LC50 (the source's name) (converted); outline: as §1
# LXFL 529 = experiment: Antitumor activity against […] cell line; conditions: Homo sapiens; outline: as §1
# UACC-257 = experiment: Antitumor activity against UACC-257 cell line; conditions: Homo sapiens; outline: as §2
# M19-MEL = experiment: Antitumor activity against M 19-MEL cell line; conditions: Homo sapiens; outline: as §1
# SK-MEL-5 = experiment: Antitumor activity against SK-MEL-5 cell line; conditions: Homo sapiens; outline: as §2
# MOLT-4 = experiment: Antitumor activity against MOLT-4 leukemia cell line; conditions: Homo sapiens; outline: as §1
# K562 = experiment: Antitumor activity against K-562 leukemia cell line; conditions: Homo sapiens, read-out: Log LC50 (the source's name) (converted); outline: as §1
# CAKI-1 = experiment: Antitumor activity against Renal cancer CAKI-1 cell line; conditions: Homo sapiens, read-out: Log LC50 (the source's name) (converted); outline: as §1
# SK-MEL-28 = experiment: Antitumor activity against SK-MEL-28 cell line; conditions: Homo sapiens; outline: as §2
# A549 = experiment: Antitumor activity against A549/ATCC cell line; conditions: Homo sapiens; outline: as §1
# SW-620 = experiment: Antitumor activity against SW-620 cell line; conditions: Homo sapiens; outline: as §2
# EKVX = experiment: Antitumor activity against EKVX cell line; conditions: Homo sapiens; outline: as §1
# NCI-H226 = experiment: Antitumor activity against NCI-H226 cell line; conditions: Homo sapiens; outline: as §1
# SNB- = experiment: Antitumor activity against SNB-71 cell line; conditions: Homo sapiens, read-out: Log LC50 (the source's name) (converted); outline: as §2
# SN12C = experiment: Antitumor activity against Renal cancer SN 12C cell line; conditions: Homo sapiens; outline: as §1
# HOP-92 = experiment: Antitumor activity against HOP-92 cell line; conditions: Homo sapiens, read-out: Log LC50 (the source's name) (converted); outline: as §1
# SNB-75 = experiment: Antitumor activity against SNB-75 cell line; conditions: Homo sapiens; outline: as §2
# DLD-1 = experiment: Antitumor activity against DLD-1 cell line; conditions: Homo sapiens; outline: as §1
# HOP-62 = experiment: Antitumor activity against HOP-62 cell line; conditions: Homo sapiens; outline: as §1
# HL-60 = experiment: Antitumor activity against HL-60(TB) leukemia cell line; conditions: Homo sapiens, read-out: Log LC50 (the source's name) (converted); outline: as §1
# HCC 2998 = experiment: Antitumor activity against HCC2998 cell line; conditions: Homo sapiens, read-out: Log LC50 (the source's name) (converted); outline: as §1
# RXF 393 = experiment: Antitumor activity against Renal cancer RXF-393 cell line; conditions: Homo sapiens; outline: as §1
# ACHN = experiment: Antitumor activity against Renal cancer ACHN cell line; conditions: Homo sapiens, read-out: Log LC50 (the source's name) (converted); outline: as §1
# SF-539 = experiment: Antitumor activity against SF-539 cell line; conditions: Homo sapiens; outline: as §1
# KM12 = experiment: Antitumor activity against KM 12 cell line; conditions: Homo sapiens, read-out: Log LC50 (the source's name) (converted); outline: as §1
# RPMI-8226 = experiment: Antitumor activity against RPMI-8226 leukemia cell line; conditions: Homo sapiens, read-out: Log LC50 (the source's name) (converted); outline: as §1
# DMS-273 = experiment: Antitumor activity against DMS 273 cell line; conditions: Homo sapiens, read-out: Log LC50 (the source's name) (converted); outline: as §1
# SK-OV-3 = experiment: Antitumor activity against SK-OV-3 cell line; conditions: Homo sapiens, read-out: Log LC50 (the source's name) (converted); outline: as §2
# A498 = experiment: Antitumor activity against Renal cancer A498 cell line; conditions: Homo sapiens, read-out: Log LC50 (the source's name) (converted); outline: as §1
# NCI-H23 = experiment: Antitumor activity against NCI-1123 cell line; conditions: Homo sapiens, read-out: Log LC50 (the source's name) (converted); outline: as §1
# COLO 205 = experiment: Antitumor activity against COLO 205 cell line; conditions: Homo sapiens, read-out: Log LC50 (the source's name) (converted); outline: as §1
# M14 = experiment: Antitumor activity against M 14 cell line; conditions: Homo sapiens; outline: as §1
# CCRF-CEM = experiment: Antitumor activity against CCRF-CEM leukemia cell line; conditions: Homo sapiens, read-out: Log LC50 (the source's name) (converted); outline: as §1
# SK-MEL-2 = experiment: Antitumor activity against SK-MEL-2 cell line; conditions: Homo sapiens, read-out: Log LC50 (the source's name) (converted); outline: as §1
# UACC-62 = experiment: Antitumor activity against UACC-62 cell line; conditions: Homo sapiens, read-out: Log LC50 (the source's name) (converted); outline: as §2
# LOX IMVI = experiment: Antitumor activity against LOX IMVI cell line; conditions: Homo sapiens; outline: as §1
# NCI-H460 = experiment: Antitumor activity against NCI-11460 cell line; conditions: Homo sapiens, read-out: Log LC50 (the source's name) (converted); outline: as §1
# SF-295 = experiment: Antitumor activity against SF-295 cell line; conditions: Homo sapiens, read-out: Log LC50 (the source's name) (converted); outline: as §1
# XF498 = experiment: Antitumor activity against XF 498 cell line; conditions: Homo sapiens, read-out: Log LC50 (the source's name) (converted); outline: as §2
# HCT-15 = experiment: Antitumor activity against HCT-15 cell line; conditions: Homo sapiens, read-out: Log LC50 (the source's name) (converted); outline: as §1
# HOP-18 = experiment: Antitumor activity against HOP-18 cell line; conditions: Homo sapiens, read-out: Log LC50 (the source's name) (converted); outline: as §1
smiles,measurement,setting,value
CC(=O)OC1CCCn2c1nc1c2C(=O)C(C)=C(N2CC2)C1=O (configuration not stated),LC50,SF-268,0.692 µM
same,LC50,DMS-114,7.76 µM
same,LC50,TK-10,25.1 µM
same,Mean log LC50,[1],-5.04
same,LC50,NCI-H522,3.72 µM
same,LC50,Malme-3M,2.34 µM
same,LC50,OVCAR-4,5.89 µM
same,CC50,OVCAR-8,5.62 µM
same,LC50,IGROV-1,30.9 µM
same,LC50 (concentration lethal to 50% of cells),KM-20L2,4.68 µM
same,LC50,U-251,3.39 µM
same,LC50,786-0,43.7 µM
same,LC50 (concentration lethal to 50% of cancer cells),UO-31,20 µM
same,LC50,OVCAR-3,6.31 µM
same,CC50,HCT-116,17.8 µM
same,LC50,SNB-19,5.89 µM
same,CC50,HT-29,1.82 µM
same,LC50,OVCAR-5,4.9 µM
same,CC50,SR,> 100 µM
same,CC50,NCI-H322M,26.9 µM
same,LC50,LXFL 529,4.9 µM
same,LC50,UACC-257,3.8 µM
same,LC50,M19-MEL,35.5 µM
same,LC50,SK-MEL-5,0.661 µM
same,LC50,MOLT-4,> 100 µM
same,CC50,K562,> 100 µM
same,CC50,CAKI-1,3.31 µM
same,LC50,SK-MEL-28,6.03 µM
same,LC50,A549,32.4 µM
same,LC50,SW-620,53.7 µM
same,LC50,EKVX,3.98 µM
same,LC50,NCI-H226,3.98 µM
same,CC50,SNB-,33.1 µM
same,LC50,SN12C,4.17 µM
same,CC50,HOP-92,> 100 µM
same,LC50,SNB-75,4.57 µM
same,LC50,DLD-1,87.1 µM
same,LC50,HOP-62,1.82 µM
same,CC50,HL-60,> 100 µM
same,CC50,HCC 2998,3.09 µM
same,LC50,RXF 393,4.68 µM
same,CC50,ACHN,25.7 µM
same,LC50 (concentration lethal to 50% of cells),SF-539,14.1 µM
same,CC50,KM12,5.25 µM
same,CC50,RPMI-8226,> 100 µM
same,CC50,DMS-273,5.37 µM
same,CC50,SK-OV-3,7.08 µM
same,CC50,A498,1.29 µM
same,CC50,NCI-H23,3.98 µM
same,CC50,COLO 205,18.2 µM
same,LC50,M14,0.794 µM
same,CC50,CCRF-CEM,> 100 µM
same,CC50,SK-MEL-2,3.8 µM
same,CC50,UACC-62,4.9 µM
same,LC50,LOX IMVI,5.37 µM
same,CC50,NCI-H460,0.676 µM
CC(=O)OC1CCn2c1nc1c2C(=O)C(N2CC2)=C(C)C1=O (configuration not stated),LC50,SF-268,5.62 µM
same,LC50,DMS-114,> 100 µM
same,LC50,TK-10,2.88 µM
same,Mean log LC50,[1],-5.68
same,LC50,NCI-H522,0.1 µM
same,LC50,Malme-3M,0.589 µM
same,LC50,OVCAR-4,0.38 µM
same,CC50,OVCAR-8,1 µM
same,LC50,IGROV-1,8.13 µM
same,LC50 (concentration lethal to 50% of cells),KM-20L2,4.37 µM
same,LC50,U-251,3.09 µM
same,LC50,786-0,0.347 µM
same,LC50 (concentration lethal to 50% of cancer cells),UO-31,0.145 µM
same,LC50,OVCAR-3,3.39 µM
same,LC50,SNB-19,2.57 µM
same,CC50,HT-29,5.37 µM
same,LC50,OVCAR-5,3.39 µM
same,CC50,NCI-H322M,2.69 µM
same,LC50,LXFL 529,0.525 µM
same,LC50,UACC-257,2.04 µM
same,LC50,M19-MEL,> 100 µM
same,LC50,SK-MEL-5,0.224 µM
same,LC50,MOLT-4,> 100 µM
same,CC50,K562,> 100 µM
same,CC50,CAKI-1,6.46 µM
same,LC50,SK-MEL-28,0.603 µM
same,LC50,A549,7.76 µM
same,LC50,SW-620,4.27 µM
same,LC50,EKVX,0.832 µM
same,CC50,SF-295,2 µM
same,LC50,NCI-H226,0.955 µM
same,CC50,SNB-,6.46 µM
same,LC50,SN12C,0.617 µM
same,CC50,HOP-92,11.2 µM
same,LC50,SNB-75,0.603 µM
same,LC50,DLD-1,53.7 µM
same,LC50,HOP-62,0.219 µM
same,CC50,HCC 2998,0.372 µM
same,LC50,RXF 393,0.0513 µM
same,CC50,ACHN,2.34 µM
same,LC50 (concentration lethal to 50% of cells),SF-539,0.631 µM
same,CC50,KM12,1.07 µM
same,CC50,RPMI-8226,> 100 µM
same,CC50,XF498,0.126 µM
same,CC50,SK-OV-3,2.95 µM
same,LC50,M14,0.324 µM
same,CC50,HCT-15,3.09 µM
same,CC50,CCRF-CEM,> 100 µM
same,CC50,SK-MEL-2,0.479 µM
same,LC50,LOX IMVI,0.0661 µM
same,CC50,HOP-18,3.16 µM
